Assay results taken from ChEMBL document CHEMBL4828720, “Macrocyclic Immunoproteasome Inhibitors as a Potential Therapy for Alzheimer's Disease” (J Med Chem, 2021).
Active and inactive are the calls of the source. The rule behind the calls is not given here.

Experiments:
[1] = target: T1, Proteasome subunit beta type-9 (Homo sapiens, UniProt P28065); experiment: Inhibition of human 20S proteasome LMP2 using Ac-PAL-AMC as fluorogenic substrate measured every minute for 1 hr by fluorescence assay
T1 sequence (P28065 whole entry): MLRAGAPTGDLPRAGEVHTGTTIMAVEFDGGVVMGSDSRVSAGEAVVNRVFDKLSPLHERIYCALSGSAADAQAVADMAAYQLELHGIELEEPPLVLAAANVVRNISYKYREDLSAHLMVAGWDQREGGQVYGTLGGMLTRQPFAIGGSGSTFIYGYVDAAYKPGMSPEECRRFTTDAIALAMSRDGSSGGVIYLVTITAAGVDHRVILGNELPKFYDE
In short: (§1)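 Preincubated 1 h with inhibitor at 3-10,000 nM (8 concentrations). Substrates at 100 μM: Ac-PAL-AMC (LMP2), Ac-nLPnLD-AMC (Y), Ac-ANW-AMC (LMP7). Ac-WLA-AMC (X) at 20 μM. AMC fluorescence (360/460 nm) read each minute for 1 h; 3 replicates.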

[2] = target: T2, Proteasome subunit beta type-8 (Homo sapiens, UniProt P28062); experiment: Inhibition of human 20S proteasome LMP7 using Ac-ANW-AMC as fluorogenic substrate measured every minute for 1 hr by fluorescence assay
T2 sequence (P28062 whole entry): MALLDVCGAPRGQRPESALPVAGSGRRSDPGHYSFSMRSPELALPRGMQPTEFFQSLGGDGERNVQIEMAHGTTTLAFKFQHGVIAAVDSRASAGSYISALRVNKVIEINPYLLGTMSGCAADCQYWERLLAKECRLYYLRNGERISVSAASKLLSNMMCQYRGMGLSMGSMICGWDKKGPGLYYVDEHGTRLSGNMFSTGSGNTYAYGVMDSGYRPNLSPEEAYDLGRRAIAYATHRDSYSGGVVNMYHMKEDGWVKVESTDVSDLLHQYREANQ
In short: as §1, with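 “Purified human 20S constitutive or immunoproteasome, 50 ng in 20 mM Tris-HCl, 0.5 mM EDTA, 0.035% SDS, pH 8.0. Preincubated” for “Preincubated”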

[3] = target: T1, Proteasome subunit beta type-9; experiment: Inhibition of human 20S proteasome LMP2 activity in human RPMI-8226 cells using Ac-PAL-AMC as fluorogenic substrate incubated for 72 hrs by fluorescence assay; type: cell-based
[4] = species on record: Homo sapiens; experiment: Selectivity index, ratio of IC50 for inhibition of human 20S proteasome LMP2 activity in human RPMI-8226 cells overexpressing ABCB1 to IC50 for inhibition of human 20S proteasome LMP2 activity in human RPMI-8226 cells; type: cell-based
In short: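 Carfilzomib-resistant RPMI 8226/ABCB1 line, kept drug-free for two weeks, alongside parental RPMI 8226. Cells exposed to varying inhibitor concentrations for 72 h, n=3 per concentration. Lysates (5 μg protein, pH 8.0 Tris/EDTA/0.035% SDS buffer) read with 100 μM Ac-PAL-AMC at ex 360/em 460 nm every minute for 1 h. IC50 from curve fitting, mean ± SD.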

[5] = Metabolic stability in ICR mouse whole blood at 1 uM measured upto 30 mins by LC-MS/MS analysis; type: ADME, tissue-based; settings: 0.5 h
In short: (§2)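 Tissues from male ICR mice, 7 weeks old. Heparinized (25 IU/mL) whole blood, or liver homogenized in ice-cold PBS, prewarmed to 37 °C and spiked to a final 1 μM. Samples taken at 0, 10 and 30 min (blood) or 0, 10 and 20 min (liver). […] Remaining drug quantified by C18 LC-MS/MS.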

[6] = Metabolic stability in ICR mouse liver homogenate at 1 uM measured upto 20 mins by LC-MS/MS analysis; type: ADME, tissue-based; settings: tissue homogenate; in short: as §2
[7] = target: T3, Proteasome subunit beta type-9 (Mus musculus) (UniProt P28076); experiment: Inhibition of LMP2 in ICR mouse brain homogenate at 10 mg/kg, iv after 1 hr; type: organism-based
T3 sequence (whole entry): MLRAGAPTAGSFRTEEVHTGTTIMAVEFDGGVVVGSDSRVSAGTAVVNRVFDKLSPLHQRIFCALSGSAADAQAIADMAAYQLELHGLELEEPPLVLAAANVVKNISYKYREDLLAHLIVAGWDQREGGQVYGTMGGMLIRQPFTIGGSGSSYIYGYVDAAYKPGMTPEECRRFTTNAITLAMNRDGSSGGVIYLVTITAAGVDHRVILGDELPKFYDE
In short: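 ICR mice received a single intravenous dose of 10 mg/kg. Brain homogenates taken at 1 h post-dose were assayed for compound level and for LMP2 activity.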

[8] = tested on: Mus musculus; experiment: Cognitive enhancing effect in Tg2576 mouse assessed as shorter distances travelled before reaching the escape platform at 10 mg/kg, iv administered twice weekly and measured after 5 days by Morris water maze test; type: functional, organism-based; settings: time 5.0 day
In short: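 Tg2576 mice, 9 months old, given 10 mg/kg twice weekly for 3 weeks. Morris water maze in 25 ± 1 °C water, platform hidden 1-1.5 cm below surface. Three 60-s trials a day from randomized start points for 5 days. Swim paths tracked from an overhead camera. Single probe trial on day 6 scored as time in target quadrant. n=5 treated, n=12 control on days 4-5; Student's t-test.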

[9] = tested on: Mus musculus; experiment: Cognitive enhancing effect in Tg2576 mouse assessed as latency to enter dark compartment at 10 mg/kg, iv administered twice weekly and measured on 7 and 8 days by step-through passive avoidance test; type: functional, organism-based; settings: time 7-8 day
In short: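 Tg2576 mice (9-month-old), 10 mg/kg twice weekly for 3 weeks. Step-through passive avoidance run 48 h after the probe test. Learning trial: 0.45 mA, 3 s shock on entering the dark room. Testing trial 24 h later (day 8) without shock, timed as latency to re-enter the dark chamber from the lighted compartment. n=5; Student's t-test.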

[10] = tested on: Mus musculus; experiment: In vivo inhibition of immunoproteasome in Tg2576 mouse assessed as reduction in serum IL-1alpha level at 10 mg/kg, iv administered twice weekly for 3 weeks by ELISA; type: functional, organism-based
In short: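 Serum from Tg2576 mice dosed at 10 mg/kg twice weekly for 3 weeks, diluted 1:5. IL-1α sandwich ELISA: samples and standards 2 h at room temperature, detection antibody 1 h, avidin-HRP 30 min. Stopped with 2N H2SO4 and read at 450 nm against a standard curve of seven twofold dilutions. n=3.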

[11] = Toxicity in ICR mouse; settings: in vivo
[12] = target: Proteasome subunit beta type-9 (Mus musculus) (UniProt P28076); experiment: Inhibition of LMP2 in mouse BV-2 cells assessed as reduction in LPS-stimulated IL-1alpha release by ELISA
[13] = tested on: Proteasome subunit beta type-9 (Canis lupus familiaris); experiment: Inhibition of canine 20S proteasome LMP2 activity in MDCK-II cells using Ac-PAL-AMC as fluorogenic substrate by fluorescence assay
[14] = tested on: Proteasome subunit beta type-9 (Canis lupus familiaris); experiment: Inhibition of canine 20S proteasome LMP2 activity in MDCK-II cells overexpressing ABCG2 using Ac-PAL-AMC as fluorogenic substrate by fluorescence assay

Compound: C[C@]1(C(=O)[C@H](Cc2ccccc2)NC(=O)[C@@H]2Cc3ccc(cc3)OCCCCCCCC(=O)N3CCC[C@H]3C(=O)N2)CO1
- IC50 [1]: 184 nM
- IC50 [2]: 399 nM
- IC50 [3]: 32.7 nM
- Ratio IC50 [4]: 3.3
- Stability [5]: Stable
- Stability [6]: Stable
- inhibition [7]: inactive
- Activity [8]: Active
- Activity [9]: Active
- inhibition [10]: Active
- Activity [11]: Non-Toxic
- inhibition [12]: Active
- inhibition [13]: Active
- inhibition [14]: Active
